Laboratory results published in ChEMBL document CHEMBL1212794, “Efficacy of clarithromycin against experimentally induced pneumonia caused by clarithromycin-resistant Haemophilus influenzae in mice” (2010).
Values after ≈ are worked out from the molar mass of the structure shown. Active and inactive are the calls of the source. The calls are words filed in the database; no cut-off is given here.

Legend:
Haemophilus influenzae [1] = test: Antibacterial activity against nontypeable beta-lactamase-negative ampicillin-resistant Haemophilus influenzae 4437; assay type: functional
Outline: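 MIC by CLSI broth dilution in Haemophilus Test Medium, inoculum 10^5 CFU/ml, tested in duplicate. β-lactamase production checked by nitrocefin test.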

Mus musculus [2] = test: Antiinflammatory activity against nontypeable beta-lactamase-negative ampicillin-resistant Haemophilus influenzae 4437 infected in mouse ddY assessed as decrease in total cell count in bronchoalveolar lavage fluid at 100 mg/kg, po bid for 3 days; assay type: functional, organism-based; parameters: dose 100 mg/kg; conditions: Lung
Outline: (§1)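 Intubated ddY mice challenged intratracheally, then dosed orally twice daily from 24 h for 3 days and lavaged 12 h after the last dose (3 × 1.0 ml saline, pooled). Total cells counted with Turk stain. Differentials counted on 100 cytocentrifuged cells stained with Diff-Quick. Four experiments.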

Mus musculus [3] = test: Antiinflammatory activity against nontypeable beta-lactamase-negative ampicillin-resistant Haemophilus influenzae 4437 infected in mouse ddY assessed as decrease in neutrophil count in bronchoalveolar lavage fluid at 100 mg/kg, po bid for 3 days relative to control; assay type: functional, organism-based; parameters: dose 100 mg/kg; conditions: Lung; outline: as §1
Mus musculus [4] = test: Antiinflammatory activity against nontypeable beta-lactamase-negative ampicillin-resistant Haemophilus influenzae 4437 infected in mouse ddY assessed as decrease in neutrophil count in bronchoalveolar lavage fluid at 40 mg/kg, po bid for 3 days; assay type: functional, organism-based; parameters: dose 40 mg/kg; conditions: Lung; outline: as §1
Mus musculus [5] = test: Antiinflammatory activity against nontypeable beta-lactamase-negative ampicillin-resistant Haemophilus influenzae infected in mouse ddY assessed as inflammatory changes in lung at 40 mg/kg, po bid for 3 days relative to control; assay type: functional, organism-based; parameters: dose 40 mg/kg
Outline: (§2)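 Intubated ddY mice challenged intratracheally, then dosed orally twice daily for 3 days. Lungs fixed in 10% buffered formalin, stained with hematoxylin and eosin, and examined at ×200 for inflammatory cell infiltration of alveoli and bronchioles.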

Mus musculus [6] = test: Antiinflammatory activity against nontypeable beta-lactamase-negative ampicillin-resistant Haemophilus influenzae 4437 infected in mouse ddY assessed as decrease in IL1-beta level in bronchoalveolar lavage fluid at 100 mg/kg, po bid for 3 days relative to control; assay type: functional, organism-based; parameters: dose 100 mg/kg; conditions: Lung
Outline: (§3)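 Intubated ddY mice challenged intratracheally, then dosed orally twice daily from 24 h for 3 days and killed 12 h after the last dose. BAL done with 3 × 1.0 ml saline, pooled per animal. MIP-2 and IL-1β in BAL fluid measured by mouse ELISA kits. Four experiments.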

Haemophilus influenzae [7] = test: Antibacterial activity against nontypeable beta-lactamase-negative ampicillin-resistant Haemophilus influenzae 4437 infected in mouse ddY assessed as decrease in viable bacterial count at 40 mg/kg, po bid for 3 days; assay type: functional
Outline: (§4)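 Male ddY SPF mice, 6 weeks old, with a tube placed into the main bronchus 7 days before intratracheal challenge under pentobarbital. Drug given in DMSO orally twice daily from 24 h post-infection for 3 days. Mice killed 12 h after the last dose. Lungs homogenized in 1.0 ml PBS, serially diluted and plated on chocolate agar overnight at 37°C, 5% CO2. Four experiments.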

Mus musculus [8] = test: Antiinflammatory activity against nontypeable beta-lactamase-negative ampicillin-resistant Haemophilus influenzae 4437 infected in mouse ddY assessed as decrease in MIP-2 level in bronchoalveolar lavage fluid at 40 mg/kg, po bid for 3 days relative to control; assay type: functional, organism-based; parameters: dose 40 mg/kg; conditions: Lung; outline: as §3
Mus musculus [9] = test: Antiinflammatory activity against nontypeable beta-lactamase-negative ampicillin-resistant Haemophilus influenzae 4437 infected in mouse ddY assessed as decrease in MIP-2 level in bronchoalveolar lavage fluid at 100 mg/kg, po bid for 3 days relative to control; assay type: functional, organism-based; parameters: dose 100 mg/kg; conditions: Lung; outline: as §3
Mus musculus [10] = test: Antiinflammatory activity against nontypeable beta-lactamase-negative ampicillin-resistant Haemophilus influenzae infected in mouse ddY assessed as inflammatory changes in lung at 100 mg/kg, po bid for 3 days relative to control; assay type: functional, organism-based; parameters: dose 100 mg/kg; outline: as §2
Haemophilus influenzae [11] = test: Antibacterial activity against nontypeable beta-lactamase-negative ampicillin-resistant Haemophilus influenzae 4437 infected in mouse ddY assessed as decrease in viable bacterial count at 100 mg/kg, po bid for 3 days; assay type: functional; outline: as §4
Mus musculus [12] = test: Antiinflammatory activity against nontypeable beta-lactamase-negative ampicillin-resistant Haemophilus influenzae 4437 infected in mouse ddY assessed as decrease in IL1-beta level in bronchoalveolar lavage fluid at 40 mg/kg, po bid for 3 days relative to control; assay type: functional, organism-based; parameters: dose 40 mg/kg; conditions: Lung; outline: as §3
Mus musculus [13] = test: Antiinflammatory activity against nontypeable beta-lactamase-negative ampicillin-resistant Haemophilus influenzae 4437 infected in mouse ddY assessed as decrease in total cell count in bronchoalveolar lavage fluid at 40 mg/kg, po bid for 3 days; assay type: functional, organism-based; parameters: dose 40 mg/kg; conditions: Lung; outline: as §1
Haemophilus influenzae [14] = test: Antibacterial activity against macrolide-resistant Haemophilus influenzae 4437 infected in NCI-H292 cells assessed as decrease in viable bacterial count at 64 ug/ml by 3-h invasion assay; assay type: functional, organism-based
Outline: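 NCI-H292 cells in RPMI 1640 with 10% FBS, seeded at 5 × 10^5/well, then held in 0.5% FBS for 24 h at confluence. Infected with 10 µl of about 6 × 10^6 CFU/ml bacteria for 3 h at 37°C, 5% CO2. Washed, then gentamicin 200 µg/ml with drug for 2 h. Lysed in 1% Triton X-100; intracellular CFU counted on chocolate agar. Three experiments.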

Work on `CC1(C)S[C@@H]2[C@H](NC(=O)[C@H](N)c3ccccc3)C(=O)N2[C@H]1C(=O)O` [AMPICILLIN] yielded an MIC (Haemophilus influenzae [1]) of 16 µg/mL (≈ 45.8 µM).
In the case of `CC[C@H]1OC(=O)[C@H](C)[C@@H](O[C@H]2C[C@@](C)(OC)[C@@H](O)[C@H](C)O2)[C@H](C)[C@@H](O[C@@H]2O[C@H](C)C[C@H](N(C)C)[C@H]2O)[C@](C)(OC)C[C@@H](C)C(=O)[C@H](C)[C@@H](O)[C@]1(C)O` [CLARITHROMYCIN], the Activity (Mus musculus [2]) is reported as “Active”, the Activity (Mus musculus [3]) is reported as “Active” and the Activity (Mus musculus [4]) is reported as “Active”. For the same molecule, the Activity (Mus musculus [5]) was “Active”, the Activity (Mus musculus [6]) was “Active” and the MIC (Haemophilus influenzae [1]) was 64 µg/mL (≈ 85.6 µM). For the same molecule, the log10CFU/ml (Haemophilus influenzae [7]) was 5.8, the Activity (Mus musculus [8]) was “Active” and the Activity (Mus musculus [9]) was “Active”. The Activity (Mus musculus [10]) was “Active”, the log10CFU/ml (Haemophilus influenzae [11]) was 4.6 and the Activity (Mus musculus [12]) was “Active”. For the same molecule, the Activity (Mus musculus [13]) was “Active” and the Activity (Haemophilus influenzae [14]) was “Active”.
